Results taken from ChEMBL document CHEMBL1125837, “Nicotinamide ethers: novel inhibitors of calcium-independent phosphodiesterase and [3H]rolipram binding” (J Med Chem, 1991).

Organism: Mus musculus
Experiment: Minimal effective peroral dose in mouse reserpine hypothermia test
Type: functional
Details: po, read-out: MED

| Compound | minimal effective dose |
| --- | --- |
| COC(=O)c1cccc(Oc2ncccc2C(=O)NCc2ccccc2)c1 | 0.001 mg/kg |
| O=C(NCc1ccccc1)c1cccnc1Oc1cccc(C(F)(F)F)c1 | 3.2 mg/kg |
| O=C(NCc1ccccc1)c1cccnc1Oc1ccccc1 | 0.32 mg/kg |
| O=C(NCc1ccccc1)c1cccnc1Oc1ccc(F)cc1 | 0.01 mg/kg |
| N#Cc1cccc(Oc2ncccc2C(=O)NCc2ccccc2)c1 | 0.1 mg/kg |
| CC(C)NC(=O)c1cccnc1Oc1ccc(F)cc1 | 0.001 mg/kg |
| O=C(NCc1ccccc1)c1cccnc1Oc1ccccc1F | 0.01 mg/kg |
| O=C(NCc1ccc(F)cc1)c1cccnc1Oc1ccc(F)cc1 | 0.01 mg/kg |
| COc1ccc(CNC(=O)c2cccnc2Oc2ccc(F)cc2)cc1 | 3.2 mg/kg |
| O=C(NCc1ccccc1)c1cccnc1OC1CC2CCC1C2 (stereo unspecified) | 1 mg/kg |
| O=C(NCc1ccccc1)c1cccnc1Oc1cccc(F)c1 | 0.01 mg/kg |
| O=C(Nc1ccccc1)c1cccnc1Oc1ccc(F)cc1 | 0.001 mg/kg |
| O=C(NCc1ccccc1)c1cccnc1Oc1ccc(Cl)c(Cl)c1 | > 3.2 mg/kg |
| COc1ccccc1Oc1ncccc1C(=O)NCc1ccccc1 | > 3.2 mg/kg |
| COc1ccc(Oc2ncccc2C(=O)NCc2ccccc2)cc1 | 0.01 mg/kg |
| Cc1ccc(CNC(=O)c2cccnc2Oc2ccc(F)cc2)cc1 | 0.001 mg/kg |
| COc1cccc(Oc2ncccc2C(=O)NCc2ccccc2)c1 | 0.01 mg/kg |

Molecular target: T1, Phosphodiesterase 4 (Rattus norvegicus, UniProt P14270+P14646+P14644+P54748)
Experiment: Inhibition of [3H]cAMP (NEN NET-275) binding to Calcium-Independent Phosphodiesterase from rat brain.
Details: not given
Procedure, shortened: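 Enzyme from fresh rat brain (Davis method). Test compound or vehicle with enzyme in [3H]cAMP substrate in Tris-HCl/MgCl2 buffer, 37 °C for 8 min, in triplicate. Stopped by boiling 2 min. Carrier 5'-AMP added; boronate affinity gel separated [3H]-5'-AMP from cAMP, and product counted by scintillation. IC50 from dose-response curves of three log concentrations, each in triplicate.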

| IC50 | Compound |
| --- | --- |
| 1.4 µM | COC(=O)c1cccc(Oc2ncccc2C(=O)NCc2ccccc2)c1 |
| 6.5 µM | O=C(NCc1ccccc1)c1cccnc1Oc1cccc(C(F)(F)F)c1 |
| 1.8 µM | O=C(NCc1ccccc1)c1cccnc1Oc1ccccc1 |
| 2.9 µM | O=C(NCc1ccccc1)c1cccnc1Oc1ccc(F)cc1 |
| 9.8 µM | N#Cc1cccc(Oc2ncccc2C(=O)NCc2ccccc2)c1 |
| 3.1 µM | CC(C)NC(=O)c1cccnc1Oc1ccc(F)cc1 |
| 10 µM | O=C(NCc1ccccc1)c1cccnc1Oc1ccccc1F |
| 4 µM | O=C(NCc1ccc(F)cc1)c1cccnc1Oc1ccc(F)cc1 |
| 0.73 µM | COc1ccc(CNC(=O)c2cccnc2Oc2ccc(F)cc2)cc1 |
| 0.22 µM | O=C(NCc1ccccc1)c1cccnc1OC1CC2CCC1C2 (stereo unspecified) |
| 1.8 µM | O=C(NCc1ccccc1)c1cccnc1Oc1cccc(F)c1 |
| 2.2 µM | O=C(Nc1ccccc1)c1cccnc1Oc1ccc(F)cc1 |
| 2.2 µM | O=C(NCc1ccccc1)c1cccnc1Oc1ccc(Cl)c(Cl)c1 |
| > 10 µM | COc1ccccc1Oc1ncccc1C(=O)NCc1ccccc1 |
| 3.1 µM | COc1ccc(Oc2ncccc2C(=O)NCc2ccccc2)cc1 |
| 0.54 µM | Cc1ccc(CNC(=O)c2cccnc2Oc2ccc(F)cc2)cc1 |
| 2.5 µM | COc1cccc(Oc2ncccc2C(=O)NCc2ccccc2)c1 |

Molecular target: T1, Phosphodiesterase 4
Experiment: Inhibition of [3H]rolipram binding to rat brain membranes.
Type: cell membranes, Membrane
Details: not given
Procedure, shortened: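 Rat brain homogenized in ice-cold 50 mM Tris/1.2 mM MgCl2, pH 8.0, washed twice by centrifugation and used at 0.5 mg protein/mL. Incubated with [3H]rolipram and test compound at various concentrations for 30 min at 25 °C, in triplicate. Glass-fiber filtration, three ice-cold washes, scintillation counting. IC50 from semilog plots of percent inhibition vs concentration.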

| IC50 | Compound |
| --- | --- |
| 6.6 µM | COC(=O)c1cccc(Oc2ncccc2C(=O)NCc2ccccc2)c1 |
| 54 µM | O=C(NCc1ccccc1)c1cccnc1Oc1cccc(C(F)(F)F)c1 |
| 49 µM | O=C(NCc1ccccc1)c1cccnc1Oc1ccccc1 |
| 37 µM | O=C(NCc1ccccc1)c1cccnc1Oc1ccc(F)cc1 |
| 22 µM | N#Cc1cccc(Oc2ncccc2C(=O)NCc2ccccc2)c1 |
| 26 µM | CC(C)NC(=O)c1cccnc1Oc1ccc(F)cc1 |
| > 100 µM | O=C(NCc1ccccc1)c1cccnc1Oc1ccccc1F |
| 51 µM | O=C(NCc1ccc(F)cc1)c1cccnc1Oc1ccc(F)cc1 |
| 26 µM | COc1ccc(CNC(=O)c2cccnc2Oc2ccc(F)cc2)cc1 |
| 27 µM | O=C(NCc1ccccc1)c1cccnc1OC1CC2CCC1C2 (stereo unspecified) |
| 29 µM | O=C(NCc1ccccc1)c1cccnc1Oc1cccc(F)c1 |
| 43 µM | O=C(Nc1ccccc1)c1cccnc1Oc1ccc(F)cc1 |
| 19 µM | O=C(NCc1ccccc1)c1cccnc1Oc1ccc(Cl)c(Cl)c1 |
| > 100 µM | COc1ccccc1Oc1ncccc1C(=O)NCc1ccccc1 |
| 100 µM | COc1ccc(Oc2ncccc2C(=O)NCc2ccccc2)cc1 |
| 25 µM | Cc1ccc(CNC(=O)c2cccnc2Oc2ccc(F)cc2)cc1 |
| 23 µM | COc1cccc(Oc2ncccc2C(=O)NCc2ccccc2)c1 |
